Results from ChEMBL document CHEMBL2407028, “Discovery of novel oxazolidinedione derivatives as potent and selective mineralocorticoid receptor antagonists” (Bioorg Med Chem Lett, 2013).

How the values were obtained:
[1] = Oral bioavailability in rat at 1 mg/kg; assay type: ADME, organism-based; conditions: in vivo
Outline: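 Rats dosed at 1 mg/kg iv (n = 2) or 1 mg/kg po (n = 3), formulated at 1 mg/mL in PEG 200:water (70:30). Blood concentrations measured by LC/MS/MS after protein precipitation with acetonitrile.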

[2] = biological target: T1, Mineralocorticoid receptor (Homo sapiens, UniProt P08235); test: Antagonist activity at human mineralocorticoid receptor assessed as inhibition of binding to coactivator peptide by NH Pro assay
T1 sequence (P08235 whole entry): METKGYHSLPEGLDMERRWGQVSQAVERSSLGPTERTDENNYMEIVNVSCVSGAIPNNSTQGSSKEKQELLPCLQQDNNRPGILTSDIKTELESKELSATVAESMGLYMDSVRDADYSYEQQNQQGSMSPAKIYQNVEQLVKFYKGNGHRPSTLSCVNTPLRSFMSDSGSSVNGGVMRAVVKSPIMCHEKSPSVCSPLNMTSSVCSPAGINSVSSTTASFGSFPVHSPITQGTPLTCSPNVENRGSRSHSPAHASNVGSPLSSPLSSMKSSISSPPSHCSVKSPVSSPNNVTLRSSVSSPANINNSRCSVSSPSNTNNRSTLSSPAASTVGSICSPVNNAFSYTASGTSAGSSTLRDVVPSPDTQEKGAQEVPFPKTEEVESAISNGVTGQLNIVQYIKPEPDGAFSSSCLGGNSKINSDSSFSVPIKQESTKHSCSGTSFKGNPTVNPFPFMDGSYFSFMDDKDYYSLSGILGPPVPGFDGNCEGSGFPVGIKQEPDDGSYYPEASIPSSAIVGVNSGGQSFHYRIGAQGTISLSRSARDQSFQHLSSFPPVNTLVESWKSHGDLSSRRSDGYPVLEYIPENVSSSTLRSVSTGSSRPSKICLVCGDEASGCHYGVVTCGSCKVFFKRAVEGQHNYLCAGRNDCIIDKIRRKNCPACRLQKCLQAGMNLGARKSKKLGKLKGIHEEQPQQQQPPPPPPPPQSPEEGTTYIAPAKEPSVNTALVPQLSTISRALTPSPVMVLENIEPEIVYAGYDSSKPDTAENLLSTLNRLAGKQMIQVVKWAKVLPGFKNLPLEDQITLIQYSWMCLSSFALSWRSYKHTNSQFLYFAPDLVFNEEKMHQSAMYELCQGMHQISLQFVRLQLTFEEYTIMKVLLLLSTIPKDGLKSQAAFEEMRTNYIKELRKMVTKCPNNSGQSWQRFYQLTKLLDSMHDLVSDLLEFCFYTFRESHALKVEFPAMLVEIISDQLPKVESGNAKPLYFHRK

| Compound | bioavailability [1] [%] | IC50 [2] [nM] |
| --- | --- | --- |
| COc1cc(CNC(=O)[C@@]2(Cc3ccccc3)OC(=O)N([C@@H]3CCc4ccccc43)C2=O)cc(OC)c1 | 28 | 33 |
| C[C@H](c1ccc(F)cc1)N1C(=O)O[C@](Cc2ccc(F)cc2)(C(=O)NCc2ccc(Cl)c(Cl)c2)C1=O | 63 | 180 |
